From ChEMBL document CHEMBL5096209, “Structure-Activity Studies of 3,9-Diazaspiro[5.5]undecane-Based γ-Aminobutyric Acid Type A Receptor Antagonists with Immunomodulatory Effect” (J Med Chem, 2021)

What was measured:
[1] = target: T1, Gamma-aminobutyric acid receptor subunit alpha-1/beta-2/delta (Homo sapiens, UniProt O14764+P14867+P47870); experiment: Antagonist activity at recombinant human alpha1beta2delta GABAA receptor expressed in HEK293 Flp-In cells by FMP assay; assay type: cell-based, Flp-In-293
T1 sequence (P14867 whole entry): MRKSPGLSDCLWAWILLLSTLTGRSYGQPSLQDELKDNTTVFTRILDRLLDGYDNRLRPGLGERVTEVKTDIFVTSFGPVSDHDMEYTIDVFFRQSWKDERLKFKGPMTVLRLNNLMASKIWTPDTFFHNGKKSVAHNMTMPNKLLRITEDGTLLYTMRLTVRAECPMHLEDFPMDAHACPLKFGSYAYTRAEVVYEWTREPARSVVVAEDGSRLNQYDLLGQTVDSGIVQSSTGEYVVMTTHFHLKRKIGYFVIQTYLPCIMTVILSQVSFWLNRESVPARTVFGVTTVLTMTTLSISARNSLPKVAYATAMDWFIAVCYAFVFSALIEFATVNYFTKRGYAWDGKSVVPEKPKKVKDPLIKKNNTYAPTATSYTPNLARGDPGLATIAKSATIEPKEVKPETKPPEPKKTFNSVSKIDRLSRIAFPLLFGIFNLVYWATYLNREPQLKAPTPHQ
T1 sequence (P47870 whole entry): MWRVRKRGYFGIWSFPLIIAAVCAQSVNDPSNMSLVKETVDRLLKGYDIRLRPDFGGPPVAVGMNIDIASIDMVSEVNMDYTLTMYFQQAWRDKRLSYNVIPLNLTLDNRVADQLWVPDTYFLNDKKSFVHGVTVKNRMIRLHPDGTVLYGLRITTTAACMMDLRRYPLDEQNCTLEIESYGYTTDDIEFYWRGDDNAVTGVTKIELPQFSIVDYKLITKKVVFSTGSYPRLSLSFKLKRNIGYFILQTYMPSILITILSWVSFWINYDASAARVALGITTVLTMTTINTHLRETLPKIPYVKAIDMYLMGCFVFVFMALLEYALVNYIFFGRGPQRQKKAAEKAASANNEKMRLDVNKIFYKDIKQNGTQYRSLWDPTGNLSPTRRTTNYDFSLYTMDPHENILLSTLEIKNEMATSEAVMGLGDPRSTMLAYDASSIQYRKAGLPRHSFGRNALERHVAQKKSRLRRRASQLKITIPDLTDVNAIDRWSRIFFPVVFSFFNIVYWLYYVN
T1 sequence (O14764 whole entry): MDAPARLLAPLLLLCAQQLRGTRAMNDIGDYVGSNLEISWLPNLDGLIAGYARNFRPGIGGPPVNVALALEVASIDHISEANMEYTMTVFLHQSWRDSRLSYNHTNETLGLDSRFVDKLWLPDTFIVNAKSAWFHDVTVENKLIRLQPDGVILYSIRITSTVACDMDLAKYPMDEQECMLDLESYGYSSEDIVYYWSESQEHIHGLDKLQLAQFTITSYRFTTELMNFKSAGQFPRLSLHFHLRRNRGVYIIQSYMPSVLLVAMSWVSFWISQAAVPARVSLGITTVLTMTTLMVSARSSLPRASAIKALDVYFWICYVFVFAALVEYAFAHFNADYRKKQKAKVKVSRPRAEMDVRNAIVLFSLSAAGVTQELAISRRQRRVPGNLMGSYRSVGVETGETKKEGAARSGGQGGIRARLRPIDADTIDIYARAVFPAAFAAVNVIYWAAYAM
Procedure, shortened: (§1)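 HEK293 Flp-In cells stably expressing human δ subunit, transiently transfected with human α and β subunits (1:1) to form αβδ receptors. Read-out is the FLIPR membrane potential dye ΔRFU, baseline to peak/plateau, with GABA EC80 as agonist. Four-parameter fit of concentration–inhibition curves gives IC50, from at least three independent experiments.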

[2] = Antagonist activity at recombinant human alpha6beta2delta GABAA receptor expressed in HEK293 Flp-In cells by FMP assay; assay type: cell-based, Flp-In-293; procedure, shortened: as §1
[3] = target: T1, Gamma-aminobutyric acid receptor subunit alpha-1/beta-2/delta; experiment: Antagonist activity at human alpha1beta2delta GABAA receptor expressed in HEK293 Flp-In cells by FMP assay; assay type: cell-based, Flp-In-293; procedure, shortened: as §1
[4] = target: T2, GABA-A receptor; alpha-1/beta-2/gamma-2 (Homo sapiens, UniProt P14867+P18507+P47870); experiment: Antagonist activity at human alpha1beta2gamma2 GABAA receptor expressed in HEK293 cells by FMP assay; assay type: cell-based
T2 sequence (P14867 whole entry): T1 sequence (P14867 whole entry)
T2 sequence (P47870 whole entry): T1 sequence (P47870 whole entry)
T2 sequence (P18507 whole entry): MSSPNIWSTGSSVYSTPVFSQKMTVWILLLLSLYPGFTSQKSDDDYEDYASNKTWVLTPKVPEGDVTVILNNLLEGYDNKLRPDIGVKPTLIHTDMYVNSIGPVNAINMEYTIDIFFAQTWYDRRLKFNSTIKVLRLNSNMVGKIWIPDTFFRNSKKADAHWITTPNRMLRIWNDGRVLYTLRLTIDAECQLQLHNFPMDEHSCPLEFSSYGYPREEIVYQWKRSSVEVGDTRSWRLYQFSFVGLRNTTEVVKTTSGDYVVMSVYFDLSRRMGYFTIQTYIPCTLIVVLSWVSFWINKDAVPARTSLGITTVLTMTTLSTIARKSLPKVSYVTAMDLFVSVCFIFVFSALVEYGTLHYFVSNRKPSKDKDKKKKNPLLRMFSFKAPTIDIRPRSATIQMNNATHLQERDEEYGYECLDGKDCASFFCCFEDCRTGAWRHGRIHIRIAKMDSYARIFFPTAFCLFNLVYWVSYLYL
Procedure, shortened: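 Human αβγ2 receptors in HEK293 cells: α1β2γ2 stably expressed, other αβγ2 subtypes transiently transfected into HEK293 Flp-In background cells (α:β:γ 1:1:2). FLIPR membrane potential assay with ΔRFU baseline to peak/plateau and GABA EC80 as agonist. IC50 from a four-parameter fit, at least three independent experiments.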

[5] = Antagonist activity at human alpha6beta2delta GABAA receptor expressed in HEK293 Flp-In cells by FMP assay; assay type: cell-based, Flp-In-293; procedure, shortened: as §1
[6] = Homo sapiens, Flp-In-293, read-out: pIC50 (converted)

O=C(Nc1cccc(C(=O)N2CCC3(CCNCC3)CC2)c1)c1cccs1
IC50 ([1]; read-out: pIC50 (converted)): 0.245 µM | IC50 [2, 6]: 0.331 µM | IC50 ([2]; flp-in-293): 0.33 µM

Cc1cccc(C(=O)N2CCC3(CCNCC3)CC2)c1
IC50 [3]: 4.95 µM | IC50 ([3]; read-out: pIC50 (converted)): 4.9 µM | IC50 [4]: 2.18 µM | IC50 ([4]; read-out: pIC50 (converted)): 2.19 µM | IC50 [5, 6]: 1.91 µM | IC50 ([5]; flp-in-293): 1.95 µM

CC(=O)Nc1cccc(C(=O)N2CCC3(CCNCC3)CC2)c1
IC50 [1]: 6.68 µM | IC50 ([1]; read-out: pIC50 (converted)): 6.76 µM | IC50 [2, 6]: 4.17 µM | IC50 ([2]; flp-in-293): 4.13 µM

Cc1ccc(C(=O)N2CCC3(CCNCC3)CC2)cc1
IC50 [3]: 13.2 µM | IC50 ([3]; read-out: pIC50 (converted)): 13.2 µM | IC50 [4]: 10 µM | IC50 ([4]; read-out: pIC50 (converted)): 10 µM | IC50 [5, 6]: 8.71 µM | IC50 ([5]; flp-in-293): 8.87 µM
